Source: ChEMBL document CHEMBL1649166, “Relative contributions of the Candida albicans ABC transporters Cdr1p and Cdr2p to clinical azole resistance” (2009)
Values after ≈ are worked out from the molar mass of the structure shown.

Experiments:
Format in all cases: functional
Candida albicans [1] = assay: Antifungal activity against azole-susceptible Candida albicans 5457 after 48 hrs; conditions: Candida albicans, 5457, 48 h
Outline: (§1)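 Liquid microtiter broth assay in YPD, cells incubated 48 h at 30°C with drug (e.g. FLC 0.2–200 µg/ml; KTC 0.001–1.2 µg/ml). Growth read as OD620 and expressed relative to drug-free growth of the same strain. MIC50 taken as the first concentration reducing growth by 50%. Mean of three independent experiments, each in duplicate.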

Candida albicans [2] = assay: Antifungal activity against azole-resistant Candida albicans 5674 after 48 hrs; conditions: Candida albicans, 5674, 48 h; outline: as §1
Candida albicans [3] = assay: Antifungal activity against cdr1/cdr1/cdr2/cdr2 deficient Candida albicans STY31 after 48 hrs; conditions: STY31, 48 h; outline: as §1
Candida albicans [4] = assay: Antifungal activity against cdr1/cdr1 deficient Candida albicans STY19 after 48 hrs; conditions: STY19, 48 h; outline: as §1
Candida albicans [5] = assay: Antifungal activity against tac1/tac1 deficient Candida albicans SZY31 after 48 hrs; conditions: SZY31, 48 h; outline: as §1
Candida albicans [6] = assay: Antifungal activity against cdr2/cdr2 deficient Candida albicans STY7 after 48 hrs; conditions: STY7, 48 h; outline: as §1
Candida albicans [7] = assay: Ratio of MIC50 for cdr1/cdr1 deficient Candida albicans STY19 to MIC50 for cdr1/cdr1/cdr2/cdr2 deficient Candida albicans STY31
Outline: (§2)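 Ratios use MIC50s from the YPD liquid microtiter assay (48 h, 30°C, OD620 growth relative to drug-free control). MIC50 is the first concentration giving a 50% growth reduction, as the mean of three independent experiments in duplicate. The MIC50 of one strain is divided by that of the other.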

Candida albicans [8] = assay: Ratio of MIC50 for Candida albicans 5674 to MIC50 for cdr1/cdr1 deficient Candida albicans STY19; outline: as §2
Candida albicans [9] = assay: Ratio of MIC50 for Candida albicans 5674 to MIC50 for tac1/tac1 deficient Candida albicans SZY31; outline: as §2
Candida albicans [10] = assay: Ratio of MIC50 for Candida albicans 5674 to MIC50 for cdr2/cdr2 deficient Candida albicans STY7; outline: as §2
Candida albicans [11] = assay: Antifungal activity against Candida albicans STY47 expressing cdr2 gene after 48 hrs; conditions: STY47, 48 h; outline: as §1
Candida albicans [12] = assay: Ratio of MIC50 for Candida albicans 5674 to MIC50 for Candida albicans STY47 expressing cdr2 gene; outline: as §2
Candida albicans [13] = assay: Ratio of MIC50 for Candida albicans 5674 to MIC50 for cdr1/cdr1/cdr2/cdr2 deficient Candida albicans STY31; outline: as §2

Structure (SMILES)	MIC50 (Candida albicans [1]) [µg/mL]	MIC50 (Candida albicans [2]) [µg/mL]	MIC50 (Candida albicans [3]) [µg/mL]	MIC50 (Candida albicans [4]) [µg/mL]	MIC50 (Candida albicans [5]) [µg/mL]	MIC50 (Candida albicans [6]) [µg/mL]	Ratio (Candida albicans [7])	Ratio (Candida albicans [8])	Ratio (Candida albicans [9])	Ratio (Candida albicans [10])	MIC50 (Candida albicans [11]) [µg/mL]	Ratio (Candida albicans [12])	Ratio (Candida albicans [13])
CC/N=c1\cc2oc3cc(NCC)c(C)cc3c(-c3ccccc3C(=O)OCC)c-2cc1C.Cl [RHODAMINE 6G HYDROCHLORIDE]	8	16	8	8	2	16							
OCCN1CCN(CCCN2c3ccccc3Sc3ccc(C(F)(F)F)cc32)CC1 [FLUPHENAZINE]	75 (≈ 171 µM)	75 (≈ 171 µM)	25 (≈ 57.1 µM)	50 (≈ 114 µM)	38 (≈ 86.9 µM)	75 (≈ 171 µM)	2	1.5	2	1			
OC(Cn1cncn1)(Cn1cncn1)c1ccc(F)cc1F [FLUCONAZOLE]	3.1 (≈ 10.1 µM)	150 (≈ 490 µM)	0.4 (≈ 1.31 µM)	25 (≈ 81.6 µM)	6.2 (≈ 20.2 µM)	100 (≈ 327 µM)		6		1.5	6.3 (≈ 20.6 µM)	16	375
CC(=O)N1CCN(c2ccc(OCC3COC(Cn4ccnc4)(c4ccc(Cl)cc4Cl)O3)cc2)CC1 (stereo unspecified) [KETOCONAZOLE]	0.018 (≈ 0.0339 µM)	0.6 (≈ 1.13 µM)	0.002 (≈ 0.00376 µM)	0.15 (≈ 0.282 µM)	0.009 (≈ 0.0169 µM)	0.4 (≈ 0.753 µM)		4		1.5			300
CCC(C)n1ncn(-c2ccc(N3CCN(c4ccc(OCC5COC(Cn6cncn6)(c6ccc(Cl)cc6Cl)O5)cc4)CC3)cc2)c1=O (stereo unspecified) [ITRACONAZOLE]	0.0125 (≈ 0.0177 µM)	0.2 (≈ 0.283 µM)	0.0004 (≈ 0.000567 µM)	0.025 (≈ 0.0354 µM)	0.0063 (≈ 0.00893 µM)	0.2 (≈ 0.283 µM)		8		1			500
C[C@@H]1[C@H](O)[C@@H](C)/C=C/C=C/C=C/C=C/C=C/C=C/C=C/[C@H](O[C@@H]2O[C@H](C)[C@@H](O)[C@H](N)[C@@H]2O)C[C@@H]2O[C@](O)(C[C@@H](O)C[C@@H](O)[C@H](O)CC[C@@H](O)C[C@@H](O)CC(=O)O[C@H]1C)C[C@H](O)[C@H]2C(=O)O [AMPHOTERICIN B]	1 (≈ 1.08 µM)	2 (≈ 2.16 µM)	2 (≈ 2.16 µM)	2 (≈ 2.16 µM)	1 (≈ 1.08 µM)	2 (≈ 2.16 µM)							
